{
  "source": "ChEMBL document CHEMBL1926520",
  "about": "“13,13-Dimethyl-des-C,D analogues of (20S)-1α,25-dihydroxy-2-methylene-19-norvitamin D₃ (2MD): total synthesis, docking to the VDR, and biological evaluation” (Bioorg Med Chem, 2011)",
  "key": {"[1]": {"test_system": "Rattus norvegicus", "experiment": "Calcium mobilization in vitamin-D deficient weanling rat bone assessed as increase in serum calcium level at 0.2 ug/kg, ip administered daily for 7 consecutive days measured 24 hrs after last dose relative to vehicle treated control", "assay_type": "functional", "method_in_brief": "(§1)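 Vitamin D-deficient rats were kept on a low-calcium diet and in the final week dosed ip once daily for 7 consecutive days in 0.1 ml propylene glycol/ethanol (95:5). Controls received vehicle only. Serum Ca (mg/dL) was measured 24 h after the last dose and reported as the increase over vehicle-treated rats, average ± SEM, with 5–6 rats per group.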"}, "[2]": {"test_system": "Rattus norvegicus", "experiment": "Calcium mobilization in vitamin-D deficient weanling rat bone assessed as increase in serum calcium level at 0.7 ug/kg, ip administered daily for 7 consecutive days measured 24 hrs after last dose relative to vehicle treated control", "assay_type": "functional", "method_in_brief": "as §1"}, "[3]": {"test_system": "Rattus norvegicus", "experiment": "Calcium mobilization in vitamin-D deficient weanling rat bone assessed as increase in serum calcium level at 2.1 ug/kg, ip administered daily for 7 consecutive days measured 24 hrs after last dose relative to vehicle treated control", "assay_type": "functional", "method_in_brief": "as §1"}, "[4]": {"test_system": "Rattus norvegicus", "experiment": "Calcium mobilization in vitamin-D deficient weanling rat bone assessed as increase in serum calcium level at 19 ug/kg, ip administered daily for 7 consecutive days measured 24 hrs after last dose relative to vehicle treated control", "assay_type": "functional", "method_in_brief": "as §1"}, "[5]": {"test_system": "Rattus norvegicus", "experiment": "Calcium transport in vitamin-D deficient weanling rat intestine assessed as intestinal calcium level at 0.2 ug/kg, ip administered daily for 7 consecutive days measured 24 hrs after last dose", "assay_type": "functional", "method_in_brief": "(§2)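 Vitamin D-deficient rats were kept on a low-calcium diet and dosed ip daily for 7 consecutive days in the last week, in 0.1 ml propylene glycol/ethanol (95:5), with vehicle-only controls. Measurements were taken 24 h after the final dose. Intestinal calcium transport was expressed as the rise in serosal/mucosal (S/M) ratio over vehicle, average ± SEM, with 5–6 rats per group.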"}, "[6]": {"test_system": "Rattus norvegicus", "experiment": "Calcium transport in vitamin-D deficient weanling rat intestine assessed as intestinal calcium level at 0.7 ug/kg, ip administered daily for 7 consecutive days measured 24 hrs after last dose", "assay_type": "functional", "method_in_brief": "as §2"}, "[7]": {"test_system": "Rattus norvegicus", "experiment": "Calcium transport in vitamin-D deficient weanling rat intestine assessed as intestinal calcium level at 2.1 ug/kg, ip administered daily for 7 consecutive days measured 24 hrs after last dose", "assay_type": "functional", "method_in_brief": "as §2"}, "[8]": {"test_system": "Rattus norvegicus", "experiment": "Calcium transport in vitamin-D deficient weanling rat intestine assessed as intestinal calcium level at 19 ug/kg, ip administered daily for 7 consecutive days measured 24 hrs after last dose", "assay_type": "functional", "method_in_brief": "as §2"}, "[9]": {"biological_target": "T1, Vitamin D3 receptor (Rattus norvegicus, UniProt P13053)", "T1 sequence (P13053 whole entry)": "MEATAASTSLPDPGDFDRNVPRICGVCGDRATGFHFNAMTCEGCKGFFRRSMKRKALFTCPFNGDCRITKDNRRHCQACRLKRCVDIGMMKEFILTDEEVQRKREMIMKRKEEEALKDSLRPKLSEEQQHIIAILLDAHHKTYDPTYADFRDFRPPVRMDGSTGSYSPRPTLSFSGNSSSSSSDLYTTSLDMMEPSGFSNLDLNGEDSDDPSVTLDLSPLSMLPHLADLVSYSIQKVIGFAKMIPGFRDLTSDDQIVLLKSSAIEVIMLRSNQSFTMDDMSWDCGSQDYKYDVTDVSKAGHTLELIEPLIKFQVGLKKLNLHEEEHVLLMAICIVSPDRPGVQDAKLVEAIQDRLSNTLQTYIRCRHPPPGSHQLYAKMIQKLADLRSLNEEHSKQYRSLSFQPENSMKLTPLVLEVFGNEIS", "experiment": "Agonist activity at rat VDR in ROS 17/2.8 cells transfected with Cyp24a1 reporter plasmid assessed as increase in Cyp24a1 transcription after 16 hrs by luciferase reporter gene assay", "assay_type": "functional, cell-based", "method_in_brief": "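ROS 17/2.8 osteosarcoma (bone) cells stably carrying a Cyp24a1 promoter–luciferase reporter were given a range of doses. Cells were harvested 16 h after dosing and luciferase was read on a luminometer. Duplicates were run on two–three separate occasions.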"}, "[10]": {"test_system": "Rattus norvegicus", "experiment": "Calcium mobilization in vitamin-D deficient weanling rat bone assessed as increase in serum calcium level at 6.5 ug/kg, ip administered daily for 7 consecutive days measured 24 hrs after last dose relative to vehicle treated control", "assay_type": "functional", "method_in_brief": "as §1"}, "[11]": {"test_system": "Rattus norvegicus", "experiment": "Calcium transport in vitamin-D deficient weanling rat intestine assessed as intestinal calcium level at 6.5 ug/kg, ip administered daily for 7 consecutive days measured 24 hrs after last dose", "assay_type": "functional", "method_in_brief": "as §2"}, "[12]": {"biological_target": "T1, Vitamin D3 receptor", "experiment": "Displacement of [3H]-1alpha,25(OH)2D3 from recombinant rat VDR by scintillation counting", "method_in_brief": "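It was incubated overnight on ice with 1 nM final [3H]-1α,25(OH)2D3 plus unlabeled ligand in ethanol (<10% final). Bound ligand was collected on hydroxylapatite, washed and counted by scintillation. […] Duplicates were run on two–three occasions.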"}, "[13]": {"test_system": "HL-60", "experiment": "Induction of human HL60 cell differentiation after 4 days by nitro blue tetrazolium reduction assay relative to 1alpha,25(OH)2D3", "assay_type": "functional", "method_in_brief": "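HL-60 cells were grown in RPMI-1640 with 10% FBS at 37 °C and 5% CO2, plated at 1.2×10^5 cells/plate, and treated in duplicate 18 h later (ethanol <0.2% final). After 4 days, NBT reduction was scored by counting formazan-positive cells among 200. […] The experiment was repeated 2–3 times.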"}, "[14]": {"test_system": "Rattus norvegicus", "experiment": "Calcium mobilization in vitamin-D deficient weanling rat bone assessed as increase in serum calcium level at 1.9 ug/kg, ip administered daily for 7 consecutive days measured 24 hrs after last dose relative to vehicle treated control", "assay_type": "functional", "method_in_brief": "as §1"}, "[15]": {"test_system": "Rattus norvegicus", "experiment": "Calcium mobilization in vitamin-D deficient weanling rat bone assessed as increase in serum calcium level at 5.7 ug/kg, ip administered daily for 7 consecutive days measured 24 hrs after last dose relative to vehicle treated control", "assay_type": "functional", "method_in_brief": "as §1"}, "[16]": {"test_system": "Rattus norvegicus", "experiment": "Calcium mobilization in vitamin-D deficient weanling rat bone assessed as increase in serum calcium level at 22.8 ug/kg, ip administered daily for 7 consecutive days measured 24 hrs after last dose relative to vehicle treated control", "assay_type": "functional", "method_in_brief": "as §1"}, "[17]": {"test_system": "Rattus norvegicus", "experiment": "Calcium mobilization in vitamin-D deficient weanling rat bone assessed as increase in serum calcium level at 97 ug/kg, ip administered daily for 7 consecutive days measured 24 hrs after last dose relative to vehicle treated control", "assay_type": "functional", "method_in_brief": "as §1"}, "[18]": {"test_system": "Rattus norvegicus", "experiment": "Calcium transport in vitamin-D deficient weanling rat intestine assessed as intestinal calcium level at 97 ug/kg, ip administered daily for 7 consecutive days measured 24 hrs after last dose", "assay_type": "functional", "method_in_brief": "as §2"}, "[19]": {"test_system": "HL-60", "experiment": "Induction of human HL60 cell differentiation after 4 days by nitro blue tetrazolium reduction assay", "assay_type": "functional, cell-based", "conditions": "HL-60, 96 h"}},
  "data": [
    {"smiles": "C=C1/C(=C\\C=C2/CCC[C@]3(C)[C@@H]([C@H](C)CCCC(C)(C)O)CC[C@@H]23)C[C@@H](O)C[C@@H]1O", "note": "[CALCITRIOL]", "values": [
      {"measurement": "Activity", "setting": "[1]", "value": 0.5, "unit": "mg/dL"},
      {"measurement": "Activity", "setting": "[2]", "value": 1.3, "unit": "mg/dL"},
      {"measurement": "Activity", "setting": "[3]", "value": 1.9, "unit": "mg/dL"},
      {"measurement": "Activity", "setting": "[4]", "value": 3.9, "unit": "mg/dL"},
      {"measurement": "Activity", "setting": "[5]", "value": 4.2, "unit": "mg/dL"},
      {"measurement": "Activity", "setting": "[6]", "value": 2.8, "unit": "mg/dL"},
      {"measurement": "Activity", "setting": "[7]", "value": 4.2, "unit": "mg/dL"},
      {"measurement": "Activity", "setting": "[8]", "value": 5.9, "unit": "mg/dL"}
    ]},
    {"smiles": "C=C1[C@H](O)CC(=C/C=C\\CC(C)(C)C[C@@H](C)CCCC(C)(C)O)C[C@H]1O", "values": [
      {"measurement": "EC50", "setting": "[9]", "value": 30, "unit": "nM"},
      {"measurement": "Activity", "setting": "[10]", "value": 0.2, "unit": "mg/dL"},
      {"measurement": "Activity", "setting": "[11]", "value": 0.1, "unit": "mg/dL"},
      {"measurement": "Ki", "setting": "[12]", "value": 10, "unit": "nM"}
    ]},
    {"smiles": "C=C1[C@H](O)CC(=C/C=C/CCC[C@@H](C)CCCC(C)(C)O)C[C@H]1O", "values": [
      {"measurement": "Ratio EC50", "setting": "[13]", "value": 100},
      {"measurement": "Activity", "setting": "[14]", "value": -0.2, "unit": "mg/dL"},
      {"measurement": "Activity", "setting": "[15]", "value": 0.1, "unit": "mg/dL"},
      {"measurement": "Activity", "setting": "[16]", "value": 0.2, "unit": "mg/dL"}
    ]},
    {"smiles": "C=C1[C@H](O)CC(=C/C=C/CC(C)(C)C[C@@H](C)CCCC(C)(C)O)C[C@H]1O", "values": [
      {"measurement": "Ratio EC50", "setting": "[13]", "value": 2},
      {"measurement": "EC50", "setting": "[9]", "value": 2, "unit": "nM"},
      {"measurement": "Activity", "setting": "[3]", "value": 0.2, "unit": "mg/dL"},
      {"measurement": "Activity", "setting": "[4]", "value": 0.4, "unit": "mg/dL"},
      {"measurement": "Activity", "setting": "[10]", "value": 0.6, "unit": "mg/dL"},
      {"measurement": "Activity", "setting": "[17]", "value": 0.3, "unit": "mg/dL"},
      {"measurement": "Activity", "setting": "[7]", "value": 0, "unit": "mg/dL"},
      {"measurement": "Activity", "setting": "[8]", "value": 1, "unit": "mg/dL"},
      {"measurement": "Activity", "setting": "[11]", "value": 0.4, "unit": "mg/dL"},
      {"measurement": "Activity", "setting": "[18]", "value": 2.6, "unit": "mg/dL"},
      {"measurement": "EC50", "setting": "[19]", "value": 6, "unit": "nM"},
      {"measurement": "Ki", "setting": "[12]", "value": 2, "unit": "nM"}
    ]}
  ]
}
